# Assay results from ChEMBL document CHEMBL3407388, “Synthesis, anticancer activity and molecular docking studies on a series of heterocyclic trans-cyanocombretastatin analogues as antitubulin agents” (2015).
# Key:
# Format in all cases: functional
# [1] = tested on: HL-60(TB); test: Cytotoxicity against human HL-60(TB) cells assessed as growth inhibition after 48 hrs by SRB assay; details: HL-60, 48 h
# How it was run: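 NCI 60-cell panel, leukemia subpanel. Five-dose screen at 10-fold dilutions from 10−4 to 10−8 M with 48 h drug exposure. GI50 is the molar concentration giving 50% reduction in net cell growth compared with cell numbers on day 0.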
# [2] = tested on: K562; test: Cytotoxicity against human K562 cells assessed as growth inhibition after 48 hrs by SRB assay; details: K562, 48 h
# How it was run: (§1)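 NCI 60-cell panel; compounds passing a single-dose screen (10−5 M, 48 h) were tested at five 10-fold dilutions (10−4 to 10−8 M) with 48 h drug exposure. GI50 is the molar concentration giving 50% reduction in net cell growth relative to cell numbers on day 0.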
# [3] = tested on: MOLT-4; test: Cytotoxicity against human MOLT4 cells assessed as growth inhibition after 48 hrs by SRB assay; details: MOLT-4, 48 h; how it was run: as §1
# [4] = tested on: RPMI-8226; test: Cytotoxicity against human RPMI8226 cells assessed as growth inhibition after 48 hrs by SRB assay; details: RPMI-8226, 48 h; how it was run: as §1
# [5] = tested on: NCI-H226; test: Cytotoxicity against human NCI-H226 cells assessed as growth inhibition after 48 hrs by SRB assay; details: NCI-H226, 48 h; how it was run: as §1
# [6] = tested on: NCI-H23; test: Cytotoxicity against human NCI-H23 cells assessed as growth inhibition after 48 hrs by SRB assay; details: NCI-H23, 48 h; how it was run: as §1
# [7] = tested on: COLO 205; test: Cytotoxicity against human COLO205 cells assessed as growth inhibition after 48 hrs by SRB assay; details: COLO 205, 48 h; how it was run: as §1
# [8] = tested on: HCC 2998; test: Cytotoxicity against human HCC2998 cells assessed as growth inhibition after 48 hrs by SRB assay; details: HCC 2998, 48 h; how it was run: as §1
# [9] = Cytotoxicity against human HCT116 cells assessed as growth inhibition after 48 hrs by SRB assay; details: HCT-116, 48 h; how it was run: as §1
# [10] = Cytotoxicity against human HCT15 cells assessed as growth inhibition after 48 hrs by SRB assay; details: HCT-15, 48 h; how it was run: as §1
# [11] = tested on: HT-29; test: Cytotoxicity against human HT-29 cells assessed as growth inhibition after 48 hrs by SRB assay; details: HT-29, 48 h; how it was run: as §1
# [12] = tested on: KM12; test: Cytotoxicity against human KM12 cells assessed as growth inhibition after 48 hrs by SRB assay; details: KM12, 48 h; how it was run: as §1
# [13] = tested on: SW-620; test: Cytotoxicity against human SW620 cells assessed as growth inhibition after 48 hrs by SRB assay; details: SW-620, 48 h
# [14] = tested on: SF-268; test: Cytotoxicity against human SF268 cells assessed as growth inhibition after 48 hrs by SRB assay; details: SF-268, 48 h; how it was run: as §1
# [15] = tested on: SF-295; test: Cytotoxicity against human SF295 cells assessed as growth inhibition after 48 hrs by SRB assay; details: SF-295, 48 h; how it was run: as §1
# [16] = tested on: SF-539; test: Cytotoxicity against human SF539 cells assessed as growth inhibition after 48 hrs by SRB assay; details: SF-539, 48 h; how it was run: as §1
# [17] = tested on: SNB-19; test: Cytotoxicity against human SNB19 cells assessed as growth inhibition after 48 hrs by SRB assay; details: SNB-19, 48 h; how it was run: as §1
# [18] = tested on: SNB-75; test: Cytotoxicity against human SNB75 cells assessed as growth inhibition after 48 hrs by SRB assay; details: SNB-75, 48 h
# [19] = tested on: U-251; test: Cytotoxicity against human U251 cells assessed as growth inhibition after 48 hrs by SRB assay; details: U-251, 48 h
# [20] = tested on: LOX IMVI; test: Cytotoxicity against human LOXIMVI cells assessed as growth inhibition after 48 hrs by SRB assay; how it was run: as §1
# [21] = tested on: M14; test: Cytotoxicity against human M14 cells assessed as growth inhibition after 48 hrs by SRB assay; details: M14, 48 h; how it was run: as §1
# [22] = tested on: MDA-MB-435; test: Cytotoxicity against human MDA-MB-435 cells assessed as growth inhibition after 48 hrs by SRB assay; details: MDA-MB-435, 48 h; how it was run: as §1
# [23] = Cytotoxicity against human UACC62 cells assessed as growth inhibition after 48 hrs by SRB assay; details: UACC-62, 48 h
# [24] = tested on: IGROV-1; test: Cytotoxicity against human IGROV1 cells assessed as growth inhibition after 48 hrs by SRB assay; details: IGROV-1, 48 h; how it was run: as §1
# [25] = Cytotoxicity against human OVCAR3 cells assessed as growth inhibition after 48 hrs by SRB assay; details: OVCAR-3, 48 h; how it was run: as §1
# [26] = Cytotoxicity against human OVCAR4 cells assessed as growth inhibition after 48 hrs by SRB assay; details: OVCAR-4, 48 h; how it was run: as §1
# [27] = Cytotoxicity against human OVCAR5 cells assessed as growth inhibition after 48 hrs by SRB assay; details: OVCAR-5, 48 h; how it was run: as §1
# [28] = Cytotoxicity against human OVCAR8 cells assessed as growth inhibition after 48 hrs by SRB assay; details: OVCAR-8, 48 h; how it was run: as §1
# [29] = Cytotoxicity against human NCI-ADR-RES cells assessed as growth inhibition after 48 hrs by SRB assay; how it was run: as §1
# [30] = tested on: SK-OV-3; test: Cytotoxicity against human SKOV3 cells assessed as growth inhibition after 48 hrs by SRB assay; details: SK-OV-3, 48 h; how it was run: as §1
# [31] = tested on: 786-0; test: Cytotoxicity against human 786-0 cells assessed as growth inhibition after 48 hrs by SRB assay; details: 786-0, 48 h; how it was run: as §1
# [32] = tested on: A498; test: Cytotoxicity against human A498 cells assessed as growth inhibition after 48 hrs by SRB assay; details: A498, 48 h; how it was run: as §1
# [33] = tested on: CAKI-1; test: Cytotoxicity against human Caki1 cells assessed as growth inhibition after 48 hrs by SRB assay; details: CAKI-1, 48 h; how it was run: as §1
# [34] = tested on: RXF 393; test: Cytotoxicity against human RXF393 cells assessed as growth inhibition after 48 hrs by SRB assay; details: RXF 393, 48 h; how it was run: as §1
# [35] = tested on: SN12C; test: Cytotoxicity against human SN12C cells assessed as growth inhibition after 48 hrs by SRB assay; how it was run: as §1
# [36] = tested on: TK-10; test: Cytotoxicity against human TK10 cells assessed as growth inhibition after 48 hrs by SRB assay; details: TK-10, 48 h
# [37] = Cytotoxicity against human UO31 cells assessed as growth inhibition after 48 hrs by SRB assay; details: UO-31, 48 h
# [38] = Cytotoxicity against human PC3 cells assessed as growth inhibition after 48 hrs by SRB assay; details: PC-3, 48 h; how it was run: as §1
# [39] = tested on: DU-145; test: Cytotoxicity against human DU145 cells assessed as growth inhibition after 48 hrs by SRB assay; details: DU-145, 48 h; how it was run: as §1
# [40] = tested on: MCF7; test: Cytotoxicity against human MCF7 cells assessed as growth inhibition after 48 hrs by SRB assay; details: MCF7, 48 h; how it was run: as §1
# [41] = tested on: MDA-MB-231; test: Cytotoxicity against human MDA-MB-231 cells assessed as growth inhibition after 48 hrs by SRB assay; details: MDA-MB-231, 48 h; how it was run: as §1
# [42] = Cytotoxicity against human Hs578T cells assessed as growth inhibition after 48 hrs by SRB assay; details: Hs-578T; how it was run: as §1
# [43] = tested on: BT-549; test: Cytotoxicity against human BT549 cells assessed as growth inhibition after 48 hrs by SRB assay; details: BT-549, 48 h; how it was run: as §1
smiles,measurement,setting,value
COc1ccc2[nH]cc(/C=C(\C#N)c3cc(OC)c(OC)c(OC)c3)c2c1,GI50,[1],59 nM
same,GI50,[2],44 nM
same,GI50,[3],198 nM
same,GI50,[4],241 nM
same,GI50,[5],170 nM
same,GI50,[6],101 nM
same,GI50,[7],51 nM
same,GI50,[8],119 nM
same,GI50,[9],45 nM
same,GI50,[10],68 nM
same,GI50,[11],38 nM
same,GI50,[12],44 nM
same,GI50,[13],46 nM
same,GI50,[14],2140 nM
same,GI50,[15],42 nM
same,GI50,[16],71 nM
same,GI50,[17],89 nM
same,GI50,[18],43 nM
same,GI50,[19],50 nM
same,GI50,[20],74 nM
same,GI50,[21],52 nM
same,GI50,[22],27 nM
same,GI50,[23],59 nM
same,GI50,[24],379 nM
same,GI50,[25],34 nM
same,GI50,[26],1350 nM
same,GI50,[27],516 nM
same,GI50,[28],148 nM
same,GI50,[29],37 nM
same,GI50,[30],56 nM
same,GI50,[31],85 nM
same,GI50,[32],25 nM
same,GI50,[33],72 nM
same,GI50,[34],33 nM
same,GI50,[35],715 nM
same,GI50,[36],20100 nM
same,GI50,[37],1260 nM
same,GI50,[38],54 nM
same,GI50,[39],153 nM
same,GI50,[40],36 nM
same,GI50,[41],299 nM
same,GI50,[42],124 nM
same,GI50,[43],348 nM
COc1cc(/C(C#N)=C/c2coc3ccccc23)cc(OC)c1OC,GI50,[1],1030 nM
same,GI50,[2],513 nM
same,GI50,[3],3820 nM
same,GI50,[4],2470 nM
same,GI50,[5],6200 nM
same,GI50,[6],4580 nM
same,GI50,[7],449 nM
same,GI50,[8],4130 nM
same,GI50,[9],517 nM
same,GI50,[10],492 nM
same,GI50,[11],394 nM
same,GI50,[12],586 nM
same,GI50,[13],504 nM
same,GI50,[14],4790 nM
same,GI50,[15],446 nM
same,GI50,[16],442 nM
same,GI50,[17],3630 nM
same,GI50,[18],769 nM
same,GI50,[19],605 nM
same,GI50,[20],993 nM
same,GI50,[21],667 nM
same,GI50,[22],278 nM
same,GI50,[23],519 nM
same,GI50,[24],3060 nM
same,GI50,[25],277 nM
same,GI50,[26],2610 nM
same,GI50,[27],3330 nM
same,GI50,[28],2900 nM
same,GI50,[29],382 nM
same,GI50,[30],1710 nM
same,GI50,[31],6110 nM
same,GI50,[32],458 nM
same,GI50,[33],650 nM
same,GI50,[34],496 nM
same,GI50,[35],2170 nM
same,GI50,[36],2100 nM
same,GI50,[37],2890 nM
same,GI50,[38],1840 nM
same,GI50,[39],1880 nM
same,GI50,[40],376 nM
same,GI50,[41],1710 nM
same,GI50,[42],2030 nM
same,GI50,[43],927 nM
COc1ccc(/C(C#N)=C/c2c[nH]c3ccccc23)cc1OC,GI50,[1],4570 nM
same,GI50,[2],1650 nM
same,GI50,[3],3990 nM
same,GI50,[4],3960 nM
same,GI50,[5],20900 nM
same,GI50,[6],7190 nM
same,GI50,[7],5310 nM
same,GI50,[8],12600 nM
same,GI50,[9],35500 nM
same,GI50,[10],3700 nM
same,GI50,[11],3320 nM
same,GI50,[12],4040 nM
same,GI50,[13],3530 nM
same,GI50,[14],18900 nM
same,GI50,[15],4920 nM
same,GI50,[16],8420 nM
same,GI50,[17],24200 nM
same,GI50,[18],6040 nM
same,GI50,[19],4970 nM
same,GI50,[20],5320 nM
same,GI50,[21],3750 nM
same,GI50,[22],3950 nM
same,GI50,[23],6980 nM
same,GI50,[24],21000 nM
same,GI50,[25],5680 nM
same,GI50,[26],22100 nM
same,GI50,[27],> 100000 nM
same,GI50,[28],7380 nM
same,GI50,[29],1700 nM
same,GI50,[30],11900 nM
same,GI50,[31],14100 nM
same,GI50,[32],3360 nM
same,GI50,[33],4340 nM
same,GI50,[34],4480 nM
same,GI50,[35],8100 nM
same,GI50,[36],13200 nM
same,GI50,[37],14300 nM
same,GI50,[38],7850 nM
same,GI50,[39],22600 nM
same,GI50,[40],3100 nM
same,GI50,[41],7180 nM
same,GI50,[42],12900 nM
same,GI50,[43],5380 nM
